The values below come from ChEMBL document CHEMBL3297742, “Tetrahydronaphthyridine and dihydronaphthyridinone ethers as positive allosteric modulators of the metabotropic glutamate receptor 5 (mGlu₅)” (J Med Chem, 2014).

Broadly, the EC50 is the concentration needed to bring the measured effect to its halfway point. The term fraction unbound denotes free concentration divided by total concentration. Read a low fraction unbound as little free substance. One may read the IC50 as the concentration that gives 50% inhibition. A high value points to lower potency. As a reminder, the solubility is the concentration that dissolves in the medium under given conditions. A low value points to a poorly soluble substance. In general, Cmax refers to the peak of the concentration-time curve. One may read the Tmax as the time at which the peak concentration occurs.

Each structure is given as a SMILES string. ≈ marks a conversion by molar mass, not a printed value. Bounds are passed on as bounds.

Series [1] has as its system Rattus norvegicus. As to the kind of experiment: Toxicity in Sprague-Dawley rat assessed as motor output at 30 to 100 mg/kg, po after 30 mins by rotarod test. Type of series: organism-based. Also noted: dose 30-100 mg/kg, route oral. The conditions noted are these: in vivo, 0.5 h. A digest of the protocol: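 Male Sprague–Dawley rats (250–300 g) trained twice on a 20 rpm rotarod (120 s trials); animals below 85 s at baseline were excluded. Rats received 30, 56.6 or 100 mg/kg po in 20% HP-β-CD or vehicle (n = 6) and were tested 30 min later in a 120 s trial; time on the rod was recorded, with a 120 s cutoff.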

Series [2] has as its system Rattus norvegicus. Briefly: Toxicity in Sprague-Dawley rat assessed as autonomic nervous system deficit at 100 mg/kg, po measured up to 4 hrs by irwin neurological test. The conditions noted are these: in vivo. Type of series: organism-based. Also noted: dose 100 mg/kg, route oral. The method in brief:
(§1)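 Male Sprague–Dawley rats (250–300 g) scored at baseline, then given vehicle (20% HP-β-CD) or 100 mg/kg po (n = 6 each). Modified Irwin battery repeated at 30 min, 1 h and 4 h; each end point scored 0, 1 or 2; significance taken at p ≤ 0.05.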

For series [3], the system named is Rattus norvegicus. As to the kind of experiment: Toxicity in Sprague-Dawley rat assessed as somatomotor nervous system deficit at 100 mg/kg, po measured up to 4 hrs by irwin neurological test. The format is organism-based. On the set-up: dose 100 mg/kg, route oral. The note with it: in vivo. The method in brief:
as §1

Series [4] can be described thus: Ratio of unbound drug level in brain to plasma in rat. Type of series: ADME, cell-free. The method in brief:
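Kp,uu derived from the in vivo brain:plasma ratio and in vitro rat fu,plasma/fu,brain, with the binding values from rat plasma protein and rat brain homogenate binding experiments.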

Series [5] relates to Plasma. Briefly: Fraction unbound in human plasma. The format is ADME, cell-free.
The subject of series [6] is Plasma. Briefly: Fraction unbound in rat plasma. Type of series: ADME, cell-free.
Series [7] has as its target Metabotropic glutamate receptor 2 (Rattus norvegicus, UniProt P31421). As to the kind of experiment: Positive allosteric modulator activity at rat mGlu2 receptor expressed in HEK293 cells assessed as glutamate-induced GIRK channel-mediated thallium flux treated 140s prior to gluatamate challenge by fluorescence analysis. The format is cell-based. A digest of the protocol:
(§2)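 HEK293-GIRK cells expressing rat mGlu2, 3, 4, 6, 7 or 8, 15000 cells/well. Vehicle or 10 µM compound added, then 140 s later a glutamate CRC (L-AP4 for mGlu7) in thallium buffer (12 mM thallium sulfate, 10 mM HEPES). Thallium flux through GIRK read by fluorescence.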

Series [8] concerns the target Metabotropic glutamate receptor 4 (Rattus norvegicus, UniProt P31423). As to the kind of experiment: Positive allosteric modulator activity at rat mGlu4 receptor expressed in HEK293 cells assessed as glutamate-induced GIRK channel-mediated thallium flux treated 140s prior to gluatamate challenge by fluorescence analysis. Type of series: cell-based. A digest of the protocol: as §2

For series [9], the target named is Metabotropic glutamate receptor 6 (Rattus norvegicus, UniProt P35349). Briefly: Positive allosteric modulator activity at rat mGlu6 receptor expressed in HEK293 cells assessed as glutamate-induced GIRK channel-mediated thallium flux treated 140s prior to gluatamate challenge by fluorescence analysis. Type of series: cell-based. The method in brief:
as §2

The target of series [10] is Metabotropic glutamate receptor 7 (Rattus norvegicus, UniProt P35400). As to the kind of experiment: Positive allosteric modulator activity at rat mGlu7 receptor expressed in HEK293 cells assessed as L-AP4-induced GIRK channel-mediated thallium flux treated 140s prior to L-AP4 challenge by fluorescence analysis. Type of series: cell-based. A digest of the protocol:
as §2

A short description of series [11]: Fraction unbound in rat brain. The format is ADME, tissue-based. A digest of the protocol: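 Fraction unbound measured by rat brain homogenate binding.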
Series [12] has as its target T1, Cytochrome P450 1A2 (Homo sapiens, UniProt P05177).
T1 sequence (P05177 whole entry): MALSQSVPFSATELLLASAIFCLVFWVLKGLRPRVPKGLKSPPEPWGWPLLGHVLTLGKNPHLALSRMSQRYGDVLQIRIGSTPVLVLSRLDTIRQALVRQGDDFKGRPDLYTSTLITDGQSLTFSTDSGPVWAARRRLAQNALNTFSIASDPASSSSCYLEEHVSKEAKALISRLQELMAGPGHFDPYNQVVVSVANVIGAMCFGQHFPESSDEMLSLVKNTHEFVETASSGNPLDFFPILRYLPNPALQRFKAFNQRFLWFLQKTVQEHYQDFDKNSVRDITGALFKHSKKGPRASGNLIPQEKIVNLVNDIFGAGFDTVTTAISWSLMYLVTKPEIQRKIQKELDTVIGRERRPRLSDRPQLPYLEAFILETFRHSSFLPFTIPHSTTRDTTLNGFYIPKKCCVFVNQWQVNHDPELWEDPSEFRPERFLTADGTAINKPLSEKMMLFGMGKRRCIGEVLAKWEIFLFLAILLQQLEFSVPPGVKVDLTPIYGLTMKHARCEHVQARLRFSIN
As to the kind of experiment: Inhibition of CYP1A2 in human liver microsomes. The format is ADME. The method in brief: (§3)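 CYP1A2, 2C9, 2D6 and 3A4 inhibition measured together in a cocktail assay with human liver microsomes and known probe substrates; IC50 determined.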
(In general: Liver microsomes are a subcellular fraction often used to study metabolism.)

Series [13] addresses Cytochrome P450 2C9 (Homo sapiens, UniProt P11712). As to the kind of experiment: Inhibition of CYP2C9 in human liver microsomes. The format is ADME. The method in brief:
as §3

The target of series [14] is Cytochrome P450 2D6 (Homo sapiens, UniProt P10635). Briefly: Inhibition of CYP2D6 in human liver microsomes. Type of series: ADME. The method in brief:
as §3

Series [15] concerns the target Cytochrome P450 3A4 (Homo sapiens, UniProt P08684). As to the kind of experiment: Inhibition of CYP3A4 in human liver microsomes. Type of series: ADME. A digest of the protocol:
as §3

Series [16] is described as follows: Kinetic solubility of the compound in buffer at pH 2. Type of series: physicochemical. The method in brief:
(§4)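 Kinetic aqueous solubility measured in buffers at pH 2, 4 and 7.4.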

The nature of series [17]: Kinetic solubility of the compound in buffer at pH 7.4. The format is physicochemical. A digest of the protocol:
as §4

Series [18] in a line: Solubility of the compound in fasted simulated intestinal fluid at pH 7.2 after 24 hrs. The format is ADME. The note with it: simulated gi fluid, pH 7.2, 24 h. The method in brief:
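Solubility in fasted simulated intestinal fluid (FaSSIF), pH 7.2.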

A short description of series [19]: Cmax in Sprague-Dawley rat at 10 mg/kg, po. On the set-up: dose 10 mg/kg, route oral. Type of series: ADME, organism-based. The conditions noted are these: in vivo.
Series [20] in a line: Tmax in Sprague-Dawley rat at 10 mg/kg, po. Type of series: ADME, organism-based. On the set-up: dose 10 mg/kg, route oral. The conditions noted are these: in vivo.
Series [21] in a line: Drug uptake in Sprague-Dawley rat brain at 56.6 mg/kg, po after 1.5 hrs by LC-MS/MS analysis. The format is ADME, organism-based. On the set-up: dose 56.6 mg/kg, route oral. The conditions noted are these: read-out: Drug uptake. A digest of the protocol: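 Male Sprague–Dawley rats (250–375 g), fasted overnight, were dosed orally at 56.6 mg/kg in 20% HP-β-cyclodextrin (pH 6–7) during an amphetamine hyperlocomotion screen. Brain and plasma were taken at 1.5 h. Brain was homogenized in 70:30 2-propanol:water, and samples were diluted in acetonitrile with 50 nM carbamazepine internal standard. Analysis was C18 gradient LC-ESI-MS/MS against a standard curve.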

The subject of series [22] is Rattus norvegicus. Briefly: Antipsychotic activity in po dosed Sprague-Dawley rat assessed as reversal of amphetamine-induced hyperlocomotion administered for 30 mins prior to amphetamine challenge for 60 mins. The format is functional, organism-based. A digest of the protocol: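 Male Sprague–Dawley rats (250–375 g), food-deprived overnight, habituated 30 min in locomotor chambers. Compound given po (3–100 mg/kg in 20% HP-β-CD, pH 6–7, ≤10 mL/kg) 30 min before amphetamine 1 mg/kg sc, then monitored 60 min (120 min total). Photobeam breaks over 60–120 min give percent reversal against the vehicle+amphetamine group, mean ± SE, n = 6–8.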

Chain of Metabotropic glutamate receptor 6 (P35349 whole entry): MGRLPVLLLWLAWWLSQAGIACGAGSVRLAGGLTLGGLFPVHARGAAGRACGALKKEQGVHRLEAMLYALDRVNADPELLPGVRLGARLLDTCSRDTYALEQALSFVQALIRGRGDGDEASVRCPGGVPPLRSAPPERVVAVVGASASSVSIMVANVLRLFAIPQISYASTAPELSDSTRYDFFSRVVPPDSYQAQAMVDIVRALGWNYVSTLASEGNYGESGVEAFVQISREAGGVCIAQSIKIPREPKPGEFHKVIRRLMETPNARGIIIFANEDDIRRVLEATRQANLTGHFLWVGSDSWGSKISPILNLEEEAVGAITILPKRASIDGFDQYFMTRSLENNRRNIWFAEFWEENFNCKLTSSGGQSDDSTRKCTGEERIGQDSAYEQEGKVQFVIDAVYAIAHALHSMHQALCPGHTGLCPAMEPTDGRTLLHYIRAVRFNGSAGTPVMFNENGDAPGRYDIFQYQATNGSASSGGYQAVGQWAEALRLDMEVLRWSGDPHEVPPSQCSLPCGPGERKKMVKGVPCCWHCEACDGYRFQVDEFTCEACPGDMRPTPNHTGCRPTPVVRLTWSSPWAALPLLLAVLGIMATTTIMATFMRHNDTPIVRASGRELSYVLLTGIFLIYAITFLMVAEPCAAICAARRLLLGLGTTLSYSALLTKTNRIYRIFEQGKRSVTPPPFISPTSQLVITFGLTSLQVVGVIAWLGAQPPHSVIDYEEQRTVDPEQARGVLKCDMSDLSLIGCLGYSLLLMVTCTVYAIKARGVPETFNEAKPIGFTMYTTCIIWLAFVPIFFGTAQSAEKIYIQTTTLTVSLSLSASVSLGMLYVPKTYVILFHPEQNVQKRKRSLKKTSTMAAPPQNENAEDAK
Chain of Cytochrome P450 2D6 (P10635 whole entry): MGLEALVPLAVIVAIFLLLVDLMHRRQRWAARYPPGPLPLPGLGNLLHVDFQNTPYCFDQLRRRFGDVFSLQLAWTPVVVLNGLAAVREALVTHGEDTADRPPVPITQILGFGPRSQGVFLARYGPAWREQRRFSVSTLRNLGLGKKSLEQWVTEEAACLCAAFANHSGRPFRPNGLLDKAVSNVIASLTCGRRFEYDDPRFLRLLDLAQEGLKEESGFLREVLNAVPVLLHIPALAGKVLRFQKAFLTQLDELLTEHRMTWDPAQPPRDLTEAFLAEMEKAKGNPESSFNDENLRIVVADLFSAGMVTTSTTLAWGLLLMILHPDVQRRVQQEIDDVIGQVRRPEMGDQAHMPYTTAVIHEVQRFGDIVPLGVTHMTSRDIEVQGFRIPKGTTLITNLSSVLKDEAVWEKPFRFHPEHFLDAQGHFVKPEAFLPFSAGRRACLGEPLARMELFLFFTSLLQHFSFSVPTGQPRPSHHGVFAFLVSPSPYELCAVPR
Chain of Cytochrome P450 2C9 (P11712 whole entry): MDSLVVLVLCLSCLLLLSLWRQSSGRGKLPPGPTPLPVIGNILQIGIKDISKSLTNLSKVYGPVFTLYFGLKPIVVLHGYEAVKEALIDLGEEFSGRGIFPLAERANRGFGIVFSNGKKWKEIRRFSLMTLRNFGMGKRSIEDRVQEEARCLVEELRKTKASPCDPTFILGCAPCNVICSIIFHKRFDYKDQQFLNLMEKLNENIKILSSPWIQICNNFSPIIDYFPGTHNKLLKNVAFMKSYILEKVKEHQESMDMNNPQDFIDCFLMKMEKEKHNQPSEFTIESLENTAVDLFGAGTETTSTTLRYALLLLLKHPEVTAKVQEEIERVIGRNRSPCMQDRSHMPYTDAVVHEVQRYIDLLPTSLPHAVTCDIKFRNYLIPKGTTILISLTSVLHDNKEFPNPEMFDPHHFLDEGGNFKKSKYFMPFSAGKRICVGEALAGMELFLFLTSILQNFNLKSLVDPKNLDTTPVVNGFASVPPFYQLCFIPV
Chain of Cytochrome P450 3A4 (P08684 whole entry): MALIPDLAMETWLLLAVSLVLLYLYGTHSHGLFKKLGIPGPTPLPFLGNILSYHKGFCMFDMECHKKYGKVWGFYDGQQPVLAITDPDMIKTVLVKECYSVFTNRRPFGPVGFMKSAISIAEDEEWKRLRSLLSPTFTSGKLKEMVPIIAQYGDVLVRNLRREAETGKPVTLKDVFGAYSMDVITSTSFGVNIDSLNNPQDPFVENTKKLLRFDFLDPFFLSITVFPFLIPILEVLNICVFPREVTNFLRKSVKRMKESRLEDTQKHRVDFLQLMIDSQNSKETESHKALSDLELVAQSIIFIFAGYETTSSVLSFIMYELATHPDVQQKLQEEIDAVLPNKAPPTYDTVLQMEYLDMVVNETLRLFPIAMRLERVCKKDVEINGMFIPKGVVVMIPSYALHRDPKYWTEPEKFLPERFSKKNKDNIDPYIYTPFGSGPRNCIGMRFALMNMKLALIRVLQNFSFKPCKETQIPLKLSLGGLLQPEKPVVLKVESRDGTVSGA
Chain of Metabotropic glutamate receptor 4 (P31423 whole entry): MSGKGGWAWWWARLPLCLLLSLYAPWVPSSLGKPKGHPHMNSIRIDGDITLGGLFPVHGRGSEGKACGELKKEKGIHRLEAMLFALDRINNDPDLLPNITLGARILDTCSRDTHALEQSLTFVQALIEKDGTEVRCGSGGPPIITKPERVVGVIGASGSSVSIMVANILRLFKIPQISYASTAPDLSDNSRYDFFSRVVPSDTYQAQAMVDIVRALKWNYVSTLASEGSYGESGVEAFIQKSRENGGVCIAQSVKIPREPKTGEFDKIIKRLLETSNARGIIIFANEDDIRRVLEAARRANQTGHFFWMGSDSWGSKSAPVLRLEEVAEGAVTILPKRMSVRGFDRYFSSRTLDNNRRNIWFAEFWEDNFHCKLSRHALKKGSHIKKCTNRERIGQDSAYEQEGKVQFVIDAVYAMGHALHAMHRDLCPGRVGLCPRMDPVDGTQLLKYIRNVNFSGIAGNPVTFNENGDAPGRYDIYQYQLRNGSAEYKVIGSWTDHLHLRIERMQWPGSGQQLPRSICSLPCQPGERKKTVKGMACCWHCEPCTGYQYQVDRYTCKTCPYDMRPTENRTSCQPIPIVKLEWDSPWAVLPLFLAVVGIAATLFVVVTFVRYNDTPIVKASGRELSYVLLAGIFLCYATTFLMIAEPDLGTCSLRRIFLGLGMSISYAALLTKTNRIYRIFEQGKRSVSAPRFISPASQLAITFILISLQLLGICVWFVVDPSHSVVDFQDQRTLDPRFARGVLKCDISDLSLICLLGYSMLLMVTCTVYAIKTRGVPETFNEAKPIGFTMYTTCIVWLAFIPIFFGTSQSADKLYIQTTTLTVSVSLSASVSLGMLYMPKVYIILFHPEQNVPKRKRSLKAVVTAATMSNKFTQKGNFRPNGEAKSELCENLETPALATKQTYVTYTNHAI
Chain of Metabotropic glutamate receptor 7 (P35400 whole entry): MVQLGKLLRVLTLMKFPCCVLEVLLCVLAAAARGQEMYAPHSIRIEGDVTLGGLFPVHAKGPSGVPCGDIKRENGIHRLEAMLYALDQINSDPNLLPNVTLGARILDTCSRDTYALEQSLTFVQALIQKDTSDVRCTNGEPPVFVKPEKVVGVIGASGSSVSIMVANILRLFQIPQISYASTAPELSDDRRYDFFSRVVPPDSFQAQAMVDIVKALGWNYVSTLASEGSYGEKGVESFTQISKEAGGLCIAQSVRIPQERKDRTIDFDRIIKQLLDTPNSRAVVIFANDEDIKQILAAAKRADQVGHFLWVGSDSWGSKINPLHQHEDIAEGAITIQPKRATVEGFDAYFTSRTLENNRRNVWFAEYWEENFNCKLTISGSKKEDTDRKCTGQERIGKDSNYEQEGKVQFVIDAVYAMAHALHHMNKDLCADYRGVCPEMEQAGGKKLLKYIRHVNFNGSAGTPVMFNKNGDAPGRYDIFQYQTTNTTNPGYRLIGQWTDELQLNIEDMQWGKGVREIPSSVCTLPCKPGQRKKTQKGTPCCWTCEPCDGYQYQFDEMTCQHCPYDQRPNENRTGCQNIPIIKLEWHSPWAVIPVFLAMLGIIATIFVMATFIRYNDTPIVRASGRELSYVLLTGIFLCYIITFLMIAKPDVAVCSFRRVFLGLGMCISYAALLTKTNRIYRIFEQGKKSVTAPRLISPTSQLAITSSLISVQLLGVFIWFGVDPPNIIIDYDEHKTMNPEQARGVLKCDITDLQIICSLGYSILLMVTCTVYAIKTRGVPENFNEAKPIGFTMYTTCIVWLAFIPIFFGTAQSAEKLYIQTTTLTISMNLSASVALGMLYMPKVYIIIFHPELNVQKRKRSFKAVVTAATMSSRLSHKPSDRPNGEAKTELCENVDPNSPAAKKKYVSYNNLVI
Chain of Metabotropic glutamate receptor 2 (P31421 whole entry): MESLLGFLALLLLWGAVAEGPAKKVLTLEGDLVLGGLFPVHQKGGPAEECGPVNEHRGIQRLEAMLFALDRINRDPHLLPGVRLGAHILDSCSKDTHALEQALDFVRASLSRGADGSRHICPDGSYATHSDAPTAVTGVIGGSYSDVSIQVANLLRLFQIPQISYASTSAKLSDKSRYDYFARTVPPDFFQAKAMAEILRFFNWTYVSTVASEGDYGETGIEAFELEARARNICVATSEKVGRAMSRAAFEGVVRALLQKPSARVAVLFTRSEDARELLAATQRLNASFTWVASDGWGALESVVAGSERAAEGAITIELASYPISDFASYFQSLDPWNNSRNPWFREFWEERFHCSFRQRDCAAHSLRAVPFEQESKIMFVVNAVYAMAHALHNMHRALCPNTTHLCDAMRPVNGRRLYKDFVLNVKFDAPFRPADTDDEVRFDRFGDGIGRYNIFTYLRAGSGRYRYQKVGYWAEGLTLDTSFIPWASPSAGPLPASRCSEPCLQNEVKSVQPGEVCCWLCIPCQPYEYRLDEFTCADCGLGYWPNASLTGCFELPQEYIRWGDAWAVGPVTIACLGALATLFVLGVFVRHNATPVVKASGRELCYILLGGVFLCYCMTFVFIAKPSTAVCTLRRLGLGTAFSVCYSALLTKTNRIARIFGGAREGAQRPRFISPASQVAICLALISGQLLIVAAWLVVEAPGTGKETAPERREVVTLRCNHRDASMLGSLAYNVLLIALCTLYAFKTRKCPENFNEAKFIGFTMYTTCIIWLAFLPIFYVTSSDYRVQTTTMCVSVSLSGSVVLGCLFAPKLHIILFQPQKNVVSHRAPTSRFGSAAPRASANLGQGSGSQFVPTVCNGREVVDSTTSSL

For `O=C1NCCc2nc(OCc3cccc(F)c3)ccc21`, the Activity entry in series [1], in series [2] and in series [3] was “Non-toxic” each time. For the same compound, the “K(p,uu,brain)” value in [4] was determined as 1.1. The Fu in series [5] was 0.047; in [6] it was 0.034. For the same compound, the EC50 in [7], in series [8], in series [9] and in [10] was more than 10 µM throughout. This compound also showed an unbound share (fraction unbound) in series [11] of 0.02. Further, the 50% inhibitory concentration (IC50) in series [12] was 25.7 µM; in series [13], more than 30 µM; in [14], more than 30 µM; in [15] it was more than 30 µM. Besides, the values for the Kinetic_solubility in series [16] and in series [17] were 38 µM and 28 µM, respectively. Moreover, in series [18], the solubility is 31 µg/mL (≈ 114 µM). The compound also returned a peak concentration (Cmax) in [19] of 3.36 µM. In addition, the Tmax in series [20] is 30 min. In series [21], the concentration at 1.5 h stood at 16.6 µM. Moreover, the inhibition result in [22] was “Dose-dependent effect”.
